Measurements reported in ChEMBL document CHEMBL3877310, “Rickettsia prowazekii methionine aminopeptidase as a promising target for the development of antibacterial agents” (Bioorg Med Chem, 2017).
Activity calls are given as the source filed them. The calls are words filed in the database; no cut-off is given here.

Tests used:
[1] = tested on: Endothelial cell; assay: Antibacterial activity against Rickettsia prowazekii str. Breinl infected in CD rat primary pulmonary vascular endothelial cells assessed as protection against bacterial infection by measuring restoration of host cell viability at 0.3 to 300 uM measured 72 hrs post infection by WST1 assay; assay type: functional, cell-based
[2] = organism: Rattus norvegicus; assay: Cytotoxicity against CD rat primary pulmonary vascular endothelial cells assessed as reduction in cell viability at 0.3 to 300 uM measured after 72 hrs by WST1 assay; assay type: toxicity, cell-based
Outline: (§1)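 Uninfected primary CD-rat pulmonary ECs (passage <15, DMEM high glucose/10% FBS/4 mM L-glutamine, 37 °C, 5% CO2) exposed to compounds over graded ranges with 0.3% DMSO as solvent. Viability read as WST-1 metabolism.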

[3] = organism: Rattus norvegicus; assay: Cytotoxicity against CD rat primary pulmonary vascular endothelial cells assessed as reduction in cell viability at 0.02 to 20 uM measured after 72 hrs by WST1 assay; assay type: toxicity, cell-based; outline: as §1
[4] = organism: Rattus norvegicus; assay: Cytotoxicity against CD rat primary pulmonary vascular endothelial cells assessed as reduction in cell viability at 0.003 to 3 uM measured after 72 hrs by WST1 assay; assay type: toxicity, cell-based; outline: as §1
[5] = tested on: Endothelial cell; assay: Antibacterial activity against Rickettsia prowazekii str. Breinl infected in CD rat primary pulmonary vascular endothelial cells assessed as protection against bacterial infection by measuring restoration of host cell viability at 0.003 to 3 uM measured 72 hrs post infection by WST1 assay; assay type: functional, cell-based
[6] = (§2) Antibacterial activity against Rickettsia prowazekii str. Breinl infected with 50:1 multiplicity of infection in CD rat primary pulmonary vascular endothelial cells assessed as restoration of host cell viability by measuring fold reduction in viability at 0.003 to 3 uM measured 72 hrs post infection by WST1 assay relative to control; assay type: functional
[7] = organism: Rattus norvegicus; assay: Cytotoxicity against CD rat primary pulmonary vascular endothelial cells assessed as reduction in cell viability at 0.0075 to 7.5 uM measured after 72 hrs by WST1 assay; assay type: toxicity, cell-based; outline: as §1
[8] = target: Methionine aminopeptidase 2 (Homo sapiens, UniProt P50579); assay: Inhibition of recombinant full length human N-terminal GST/His6-tagged methionine aminopeptidase 2 expressed in baculovirus infected sf9 cells using methionylprolyl-p-nitroanilide as substrate preincubated for 20 mins followed by substrate addition measured for 20 mins in presence of MnCl2 by proline aminopeptidase coupled enzyme assay
Sequence of Methionine aminopeptidase 2 (P50579 whole entry): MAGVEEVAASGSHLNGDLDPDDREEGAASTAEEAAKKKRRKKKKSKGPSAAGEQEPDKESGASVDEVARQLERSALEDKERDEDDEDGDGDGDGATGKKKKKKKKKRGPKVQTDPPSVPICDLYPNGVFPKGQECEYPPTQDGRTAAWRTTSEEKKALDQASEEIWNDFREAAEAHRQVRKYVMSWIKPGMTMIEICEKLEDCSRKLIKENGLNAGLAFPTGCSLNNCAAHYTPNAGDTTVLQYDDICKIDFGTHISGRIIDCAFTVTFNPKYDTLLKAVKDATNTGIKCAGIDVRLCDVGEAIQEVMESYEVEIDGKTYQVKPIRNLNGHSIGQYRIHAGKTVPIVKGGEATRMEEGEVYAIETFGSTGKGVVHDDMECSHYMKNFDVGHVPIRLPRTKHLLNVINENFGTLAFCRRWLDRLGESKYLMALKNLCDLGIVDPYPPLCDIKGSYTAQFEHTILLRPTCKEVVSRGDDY

[9] = organism: Rattus norvegicus; assay: Cytotoxicity against CD rat primary pulmonary vascular endothelial cells assessed as reduction in cell viability at 0.03 to 30 uM measured after 72 hrs by WST1 assay; assay type: toxicity, cell-based; outline: as §1
[10] = target: Methionine aminopeptidase 1 (Homo sapiens, UniProt P53582); assay: Inhibition of recombinant full length human His-tagged methionine aminopeptidase 1 expressed in Escherichia coli BL21(DE3) using methionylprolyl-p-nitroanilide as substrate preincubated for 20 mins followed by substrate addition measured for 20 mins in presence of CoCl2 by proline aminopeptidase coupled enzyme assay
[11] = tested on: Endothelial cell; assay: Antibacterial activity against Rickettsia prowazekii str. Breinl infected in CD rat primary pulmonary vascular endothelial cells assessed as protection against bacterial infection by measuring restoration of host cell viability at 0.03 to 30 uM measured 72 hrs post infection by WST1 assay; assay type: functional, cell-based
[12] = as §2, with “0.3” for “0.003”, “300” for “3”; assay type: functional
[13] = organism: Rattus norvegicus; assay: Cytotoxicity against CD rat primary pulmonary vascular endothelial cells assessed as effect on appearance of cell monolayers at 300 uM measured after 72 hrs by Hoechst 33258/phalloidin staining based fluorescence microscopic analysis; assay type: toxicity
[14] = tested on: Endothelial cell; assay: Antibacterial activity against Rickettsia prowazekii str. Breinl infected in CD rat primary pulmonary vascular endothelial cells assessed as bacterial shape change at 300 uM measured 72 hrs post infection by Hoechst 33258/phalloidin staining based fluorescence microscopic analysis; assay type: functional
[15] = tested on: Endothelial cell; assay: Antibacterial activity against Rickettsia prowazekii str. Breinl infected in CD rat primary pulmonary vascular endothelial cells assessed as bacterial shape change at 25 ug/ml measured 72 hrs post infection by Hoechst 33258/phalloidin staining based fluorescence microscopic analysis; assay type: functional

In the case of `Cc1ccc(CSc2nnc(N)[nH]2)cc1`, the Activity [1] is reported as “Active” and the Activity [2] is reported as “Non-Toxic”.

For `Oc1c(CN2CCOCC2)cc(Cl)c2cccnc12`, the Activity [3] was “Non-Toxic”.

For `O=[N+]([O-])c1cc(CN2CCOCC2)c(O)c2ncccc12`, the Activity [4] was “Non-Toxic”, the Activity [5] was “Active” and the “fold change (FC)” value [6] was 1.2.

With `Nc1nnc(SCc2ccc(F)cc2)[nH]1` the Activity [1] was “Active” and the Activity [2] was “Non-Toxic”.

For `O=[N+]([O-])c1cc(CN2CCCCC2)c(O)c2ncccc12`, the Activity [7] was “Non-Toxic”.

With `CC(C)(C)c1ccc(CSc2nnc(N)[nH]2)cc1` the IC50 [8] was over 15000 nM and the Activity [9] was “Non-Toxic”.

For `Cc1ccc2cccc(O)c2n1` [8-HYDROXY QUINALDINE], the IC50 [10] was over 15 µM and the Activity [4] was “Non-Toxic”.

In the case of `Nc1nnc(SCc2ccc(Cl)cc2Cl)[nH]1`, the Activity [9] is reported as “Non-Toxic”.

For `Nc1n[nH]c(SCc2ccccc2Cl)n1`, the Activity [1] was “Active” and the Activity [2] was “Non-Toxic”.

With `Nc1n[nH]c(SCc2ccccc2)n1` the Activity [1] was “Active” and the Activity [2] was “Non-Toxic”.

For `O=[N+]([O-])c1ccc(O)c2ncccc12` [NITROXOLINE], the Activity [4] was “Non-Toxic”.

In the case of `Oc1ccc(Cl)c2cccnc12` [CLOXYQUIN], the Activity [9] is reported as “Non-Toxic” and the Activity [11] is reported as “Active”.

In the case of `O=C(O)c1ccc(-c2cc(Cl)ccc2Cl)o1`, the Activity [2] is reported as “Non-Toxic”.

With `Nc1nnc(SCc2ccc(Cl)cc2)[nH]1` the Activity [1] was “Active”, the “fold change (FC)” value [12] was 1.2 and the Activity [13] was “Non-Toxic”. The Activity [14] was “Active” and the Activity [2] was “Non-Toxic”.

With `Oc1cccc2cccnc12` [OXYQUINOLINE] the IC50 [10] was 12.9 µM, the IC50 [8] was 1270 nM and the Activity [9] was “Non-Toxic”. The Activity [11] was “Active”.

With `O=C(O)c1ccc(-c2ccccc2Cl)o1` the Activity [2] was “Non-Toxic”.

With `CC(C)c1ccc(CSc2nnc(N)[nH]2)cc1` the Activity [9] was “Non-Toxic”.

With `C[C@H]1c2cccc(O)c2C(=O)C2=C(O)[C@]3(O)C(=O)C(C(N)=O)=C(O)[C@@H](N(C)C)[C@@H]3[C@@H](O)[C@@H]21` the Activity [15] was “Active”.
